Data: ChEMBL document CHEMBL1177875, “Antitumor activity of (-)-alpha-bisabolol-based thiosemicarbazones against human tumor cell lines” (2010)

Legend:
Assay type in all cases: functional
UACC-62 = assay: Cytotoxicity against human UACC62 cells by sulforhodamine B assay
How it was run: (§1)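 Growth of the human tumor cell line was read colorimetrically with sulforhodamine B, following the NCI standard protocol, with doxorubicin as positive control. Compounds were tested at four concentrations in 10-fold dilutions (0.25 to 250). Dose-response curves gave GI50 (the concentration for 50% growth inhibition), TGI (total growth inhibition) and LC50 (50% cell death).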

MCF7 = assay: Cytotoxicity against human MCF7 cells by sulforhodamine B assay; settings: for CC50: read-out: LC50 (the source's name); how it was run: as §1
[1] = Cytotoxicity against human NCI/ADR cells by sulforhodamine B assay; settings: NCI/ADR-RES; for CC50: read-out: LC50 (the source's name); how it was run: as §1
NCI-H460 = assay: Cytotoxicity against human NCI-H460 cells by sulforhodamine B assay; settings: for CC50: read-out: LC50 (the source's name); how it was run: as §1
[2] = Cytotoxicity against human PCO3 cells by sulforhodamine B assay; settings: for CC50: read-out: LC50 (the source's name); how it was run: as §1
OVCAR-3 = assay: Cytotoxicity against human OVCAR-3 cells by sulforhodamine B assay; settings: for CC50: read-out: LC50 (the source's name); how it was run: as §1
HT-29 = assay: Cytotoxicity against human HT-29 cells by sulforhodamine B assay; settings: for CC50: read-out: LC50 (the source's name); how it was run: as §1
K562 = assay: Cytotoxicity against human K562 cells by sulforhodamine B assay; settings: for CC50: read-out: LC50 (the source's name); how it was run: as §1

Structure (SMILES)	GI50 (UACC-62)	LC50 (50% cell kill) (UACC-62)	TGI (UACC-62)	GI50 (MCF7)	TGI (MCF7)	CC50 (MCF7)	GI50 [1]	TGI [1]	CC50 [1]	GI50 (NCI-H460)	TGI (NCI-H460)	CC50 (NCI-H460)	GI50 [2]	TGI [2]	CC50 [2]	GI50 (OVCAR-3)	TGI (OVCAR-3)	CC50 (OVCAR-3)	GI50 (HT-29)	TGI (HT-29)	also measured
CC1=CC[C@@H]([C@@](C)(O)CCCC(C)(C)NC(=S)NN=C(c2ccccc2)c2ccccc2)CC1	> 100 µM	> 100 µM	> 100 µM	36.7 µM	> 100 µM	> 100 µM	3.31 µM	> 100 µM	> 100 µM	13.5 µM	> 100 µM	> 100 µM	> 100 µM	> 100 µM	> 100 µM	> 100 µM	> 100 µM	> 100 µM	> 100 µM	> 100 µM	CC50 (HT-29): > 100 µM; GI50 (K562): 1.94 µM; TGI (K562): 4.19 µM; CC50 (K562): 10.3 µM
COc1ccc(/C=N\NC(=S)NC(C)(C)CCC[C@](C)(O)[C@@H]2CC=C(C)CC2)cc1	7.42 µM	48.5 µM	22.1 µM	6.5 µM	94.9 µM	> 100 µM	6.73 µM	57 µM	> 100 µM	5.1 µM	> 100 µM	> 100 µM	7.66 µM	76 µM	> 100 µM	6.5 µM	15.8 µM	46.2 µM	7.42 µM	35.1 µM	CC50 (HT-29): > 100 µM; GI50 (K562): 0.22 µM; TGI (K562): 34.9 µM; CC50 (K562): > 100 µM
CC1=CC[C@@H]([C@@](C)(O)CCCC(C)(C)NC(=S)N/N=C\c2cccc(Cl)c2)CC1	7.81 µM	42.7 µM	18.1 µM	7.35 µM	19.5 µM	45.9 µM	7.35 µM	31.9 µM	> 100 µM	44.3 µM	> 100 µM	> 100 µM	11.2 µM	37.8 µM	57 µM	8.27 µM	26.5 µM	48 µM	6.89 µM	16.5 µM	CC50 (HT-29): 45.9 µM; GI50 (K562): 0.03 µM; TGI (K562): 1.06 µM; CC50 (K562): 56.3 µM
CC1=CC[C@@H]([C@@](C)(O)CCCC(C)(C)NC(=S)N/N=C(/C)c2ccccc2)CC1	22.4 µM	> 100 µM	93.3 µM	23.6 µM	62.9 µM	> 100 µM	0.75 µM	> 100 µM	> 100 µM	12.6 µM	> 100 µM	> 100 µM	19.9 µM	> 100 µM	> 100 µM	14.3 µM	59.5 µM	> 100 µM	28.4 µM	> 100 µM	CC50 (HT-29): > 100 µM; GI50 (K562): 0.01 µM; TGI (K562): 0.07 µM; CC50 (K562): 1.54 µM
CC1=CC[C@@H]([C@@](C)(O)CCCC(C)(C)NC(=S)N/N=C\c2ccc([N+](=O)[O-])cc2)CC1	20.8 µM	> 100 µM	62.2 µM	17.7 µM	> 100 µM	> 100 µM	12.8 µM	> 100 µM	> 100 µM	10.1 µM	> 100 µM	> 100 µM	18.1 µM	> 100 µM	> 100 µM	13.4 µM	88.6 µM	> 100 µM	12.3 µM	62.8 µM	CC50 (HT-29): > 100 µM; GI50 (K562): 4.22 µM; TGI (K562): 9.56 µM; CC50 (K562): 45.5 µM
CC1=CC[C@@H]([C@@](C)(O)CCCC(C)(C)NC(=S)NN)CC1	18.5 µM	> 100 µM	> 100 µM	15.3 µM	84.2 µM	> 100 µM	0.76 µM	29 µM	> 100 µM	12.8 µM	84 µM	> 100 µM	26.8 µM	> 100 µM	> 100 µM	17.2 µM	> 100 µM	> 100 µM	49.4 µM	> 100 µM	CC50 (HT-29): > 100 µM; GI50 (K562): 0.02 µM; TGI (K562): 0.38 µM; CC50 (K562): 9.58 µM
CC1=CC[C@@H]([C@@](C)(O)CCCC(C)(C)NC(=S)N/N=C\c2ccccc2[N+](=O)[O-])CC1	6.05 µM	49.3 µM	16.6 µM	18.6 µM	> 100 µM	> 100 µM	20.4 µM	> 100 µM	> 100 µM	20.6 µM	> 100 µM	> 100 µM	39.9 µM	> 100 µM	> 100 µM	7.39 µM	16.2 µM	41.9 µM	6.94 µM	16.8 µM	CC50 (HT-29): 44.4 µM; GI50 (K562): 0.19 µM; TGI (K562): 7.84 µM; CC50 (K562): > 100 µM
